From BindingDB's records for doi:10.1021/jm00012a002 (Tosoh, 1995)

What was measured:
[1] = biological target: HIV-1 RT (reverse transcriptase); assay: Inhibitory effect on HIV-1 RT activity using template primer,poly (rA)-oligo (dT)
Outline: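 Recombinant HIV-1 reverse transcriptase with poly(rA)-oligo(dT) as template-primer; IC50 is the 50% inhibition concentration, given as the mean of at least two separate experiments.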

[2] = Inhibitory effect on HIV-1 RT activity using template primer,poly (rC)-oligo (dG)

| SMILES | IC50 [1] [µM] | IC50 [2] [µM] |
| --- | --- | --- |
| CC(=O)c1ccc(C)cc1N[C@H](C(N)=O)c1c(Cl)cccc1Cl | 16 | – |
| CCCCN(C)C(=O)Oc1nsnc1-c1c(Cl)cccc1Cl [Butyl-methyl-carbamic acid 4-(2,6-dichloro-phenyl)-[1,2,5]thiadiazol-3-yl ester] | 12 | – |
| CCN(C)C(=O)Oc1nsnc1-c1c(Cl)cccc1Cl [Ethyl-methyl-carbamic acid 4-(2,6-dichloro-phenyl)-[1,2,5]thiadiazol-3-yl ester] | 3.4 | 0.3 |
| CCCN(C)C(=O)Oc1nsnc1-c1c(Cl)cccc1Cl [Methyl-propyl-carbamic acid 4-(2,6-dichloro-phenyl)-[1,2,5]thiadiazol-3-yl ester] | 5.8 | 0.8 |
